The text below walks through data of PMC5958747 (Endocrine Connections, 2018).

Marks after values point to notes of the source that are not given here.

For data set [1], the system named is MNU-induced mammary tumours. Put plainly: N-methyl-N-nitrosourea. The note with it: for increase of mammary tumour number in tumour-bearing rats compared with controls: end of study, significant for glargine only; for number of tumours per rat (tumour multiplicity, all rats): including rats bearing no tumour, 15 U/kg/day s.c. 5 days a week, at 6 weeks of treatment, high-fat diet, MNU, mean ± S.E.M., n = 30 per group. In kind it is in vivo, female Sprague-Dawley rats.

The format of data set [2] is in vivo, female Sprague-Dawley rats. Particulars: for Final body weight: after 6 weeks of 15 U/kg s.c. 5 days per week; for Final body weight / Food intake / Body weight increase: mean ± S.E.M., n = 30; for Food intake: average over the treatment period; for Body weight increase: over 6 weeks of treatment; for blood glucose levels before the injection vs control or detemir groups: over the treatment period, n = 30 per group. In a few lines: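 Female Sprague-Dawley rats on a high-fat diet (40% of calories) from 4 weeks of age were given MNU 485 μmol/kg s.c. 1 week later. Light cycle was shifted to 13:00–01:00 h. At 9 weeks, rats were randomised (n = 30/group) to saline or insulin s.c. at 11:00–12:00 h, 5 days/week, ramped 5→10→15 U/kg. Tail-nick glucometer glucose was taken before and 4 h post-injection three times weekly. Data are mean ± s.e.m., analysed by ANOVA and Waller–Duncan test.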

The subject of data set [3] is Akt (phospho-Ser473-Akt / total Akt). The data set is described as follows: Western blot of phosphorylated and total Akt in mammary tumours. The note with it: mammary tumours 4 h after last s.c. injection, 15 U/kg. In kind it is in vivo, female Sprague-Dawley rats. The essentials:
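High-fat-fed, MNU-treated female Sprague-Dawley rats received saline or insulin s.c. 5 days/week for 6 weeks. Palpable mammary tumours were collected under ketamine/xylazine/acepromazine anaesthesia 4 h after the last injection, halved, and one half was snap-frozen in liquid nitrogen for Western blotting of phosphorylated and total Akt.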
Background: Immunoblotting shows a protein as a band on a membrane.

The format of data set [4] is in vivo, female Sprague-Dawley rats. The note with it: 15 U/kg s.c.; for steady plasma concentrations (unit/L) up to: high-fat-fed rats, n = 6, unmetabolised glargine.
The conditions of data set [5]: ref not given, cited from earlier work.

With “NPH: NPH (unmodified human insulin), purchased from Eli Lilly, Canada”, in data set [1], the “increase of mammary tumour number in tumour-bearing rats compared with controls” value (from here on “increase of mammary tumour number”) was “approximately doubled”. In data set [2], the Final body weight came out at 346 ± 7 g, the Food intake worked out at 21.1 ± 1.4 g/day, the Body weight increase is 98.7 ± 4.5^a g and the “blood glucose levels before the injection vs control or detemir groups” value is “slightly higher”.
For glargine, in data set [1], the “number of tumours per rat (tumour multiplicity, all rats)” value is 1.5 ± 0.4 and the “increase of mammary tumour number” value worked out at 2 fold. For the same substance, in data set [2], the Final body weight was found to be 343 ± 5 g, the Food intake is recorded as 21.1 ± 1.2 g/day, the Body weight increase was determined as 93.8 ± 4.4 g and the “blood glucose levels before the injection vs control or detemir groups” value is listed as “slightly higher”. In addition, the “ratio of phosphorylated (active) Akt to total Akt vs control group” value in data set [3] is given as “higher”. Besides, the “steady plasma concentrations (unit/L) up to” value in data set [4] is “up to 9 h”. Besides, the “peak of glucose-lowering action” value in data set [4] (insulin-resistant rats, partial recovery of plasma glucose at 9 h) was in the range of 1.5 to 4 h. In data set [5] (humans), the “sustained action after subcutaneous injection in humans” value is given as “over 20 h”. In addition, in data set [5] (species not given, general statement), the “sustained action after subcutaneous injection” value is given as “up to 24 h”.
With detemir, in data set [1], the “number of tumours per rat (tumour multiplicity, all rats)” value is 1.4 ± 0.4 and the “increase of mammary tumour number” value is “approximately doubled”. In data set [2], this substance displayed a Final body weight of 338 ± 6 g, a Food intake of 19.7 ± 0.8 g/day and a Body weight increase of 80.7 ± 3.9 g. For the same substance, in data set [3], the “ratio of phosphorylated (active) Akt to total Akt vs control group” value is “higher”. Besides, the “steady plasma concentrations (unit/L) up to” value in data set [4] is on record as “up to 9 h”.
